High-throughput results (PubChem BioAssay)
WT yeast gro inh – growth inhibition of WT yeast, mitochondrial fusion screen. inhibition, % at 10 µM. 190,000 tested, 2.1% active. mitochondrial fusion phenotypic screen, WT strain; in the data active means inhibition above about 58%; tested in S. cerevisiae
RAM inhibit – yeast RAM network inhibition; S. cerevisiae dse1pr::URA3 reporter, 5-FOA growth OD615, 2 d; analog-sensitive cbk1-as2 kinase mutant strain; inhibition, % at 50 µM; 190,000 tested, 1.8% active;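 active means inhibition above a set limit, 3 SD over mean compound inhibition, cut at about 8.4% in these data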;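 further: inhibition rescues growth on 5-FOA so higher OD means more RAM inhibition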
Lmaj promast – inhibitors of Leishmania major promastigote growth. Leishmania major promastigotes, resazurin fluorescence viability. inhibition, % at 10 µM. 200,000 tested, 9% active. AID 1063; in the data active means inhibition above about 50%;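 further: promastigotes grown with compound for 44 hours at 28 °C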
ABCB1 block – blocks JC-1 efflux by human ABCB1 transporter. 190,000 tested, 0.067% active. CCRF-Adr cells, flow cytometry. P08183. inhibition, % at 6.6 µM; in the data active means inhibition above about 40%;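 further: higher value means more JC-1 retained so stronger ABCB1 efflux block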
ABCG2 block – blocks JC-1 efflux by human ABCG2 transporter; Q9UNQ0; IgMXP3 cells, flow cytometry; 190,000 tested, 0.1% active; AID 1325; inhibition, % at 6.6 µM;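 active means inhibition above 80%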
Target sequence (Q9UNQ0 whole entry, looked up): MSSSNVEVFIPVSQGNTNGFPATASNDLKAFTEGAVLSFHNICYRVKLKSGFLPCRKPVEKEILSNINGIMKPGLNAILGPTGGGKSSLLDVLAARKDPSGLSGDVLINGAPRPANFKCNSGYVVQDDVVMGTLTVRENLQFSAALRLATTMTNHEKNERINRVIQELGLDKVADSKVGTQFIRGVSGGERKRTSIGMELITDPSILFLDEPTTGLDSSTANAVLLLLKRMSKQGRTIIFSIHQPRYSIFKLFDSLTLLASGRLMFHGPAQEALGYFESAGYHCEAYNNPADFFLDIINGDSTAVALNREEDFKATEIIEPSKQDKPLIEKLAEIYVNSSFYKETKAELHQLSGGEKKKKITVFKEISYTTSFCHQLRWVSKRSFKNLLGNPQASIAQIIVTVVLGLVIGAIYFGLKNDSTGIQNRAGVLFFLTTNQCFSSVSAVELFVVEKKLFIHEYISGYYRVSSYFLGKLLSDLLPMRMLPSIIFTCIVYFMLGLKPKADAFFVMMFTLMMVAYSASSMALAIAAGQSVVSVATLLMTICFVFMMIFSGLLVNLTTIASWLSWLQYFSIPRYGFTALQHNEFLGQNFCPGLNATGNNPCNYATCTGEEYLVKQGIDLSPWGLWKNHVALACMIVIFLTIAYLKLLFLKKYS
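test system = two drug-resistant human cell lines, ABCG2 and ABCB1 | amount = 3 million cells/mL final, two lines in 1:1 ratio | reagent = JC-1 transporter substrate | doses = one concentration, 6.6 µM final | incubation = 10 min at 25 °C | signal = flow cytometric JC-1 green MFI at 530 nm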
RAM 5-FOA – RAM network inhibitors in efflux-deficient yeast. shares compounds with RAM inhibit. S. cerevisiae efflux-deficient reporter strain, 5-FOA growth OD615, 2 days. max inhibition, %. 1,200 tested, under 10 active; call rule not given here
Large screens that a line does not name were inactive (follow-up assays come after a bar, where shown). The list is not random: actives were taken first. Their share in the collection is about 12%.

O=C(c1ccc(Br)o1)N1CCc2ccccc21	none
CCOc1cc(NC(=O)c2ccccn2)c(OCC)cc1NC(=O)c1ccc(C)cc1	RAM inhibit 12.0 (no result: WT yeast gro inh) | RAM 5-FOA inactive
O=C(NC1=NCCS1)c1cccc(OC(F)F)c1	none
COc1ccc(/C=C2/SC(=S)N(CCC(=O)O)C2=O)cc1	none
COc1cccc(CSc2nc3ccccc3cc2C=O)c1	RAM inhibit 12, Lmaj promast 97 | RAM 5-FOA inactive
COC(=O)[C@H](Cc1ccccc1)NC(=O)[C@@]1(C)C[C@@H]1[C@@H](NC(=O)OCc1ccccc1)c1ccccc1	RAM inhibit 13 | RAM 5-FOA inactive
CCCCn1c(-c2sccc2C)n[nH]c1=S	none
COC(=O)c1cccc(NC(=S)NC(C)C)c1	none
Cn1c(=O)c2sccc2n2c(CCCC(=O)NCc3ccc4c(c3)OCO4)nnc12	none
CCOC(=O)c1sc(NC(=O)CSc2nnc(-c3ccc(OC)cc3)n2CCOC)nc1C	RAM inhibit 12 | RAM 5-FOA inactive
O=C(CSc1nnc(-c2ccncc2)n1Cc1ccccc1)NC1CCCc2ccccc21 (stereo not drawn)	Lmaj promast 83.3 (no result: ABCB1 block)
COc1ccc(-c2nc3ccccc3c(=O)n2CCOc2cccc(C)c2C)cc1	RAM inhibit 16 | RAM 5-FOA inactive
C=CCOC(=O)C1=C(C)NC(SCC)=C(C#N)C1c1ccc(Cl)cc1 (stereo not drawn)	RAM inhibit 13, Lmaj promast 100 | RAM 5-FOA inactive
Cc1noc(NS(=O)(=O)c2ccc(N/C=C\C(=O)c3ccc(Br)cc3)cc2)c1C	RAM inhibit 12 | RAM 5-FOA inactive
Cc1cccnc1NCc1ccc(O)c2ncccc12	Lmaj promast 58
COc1ccc(Br)cc1CN(C)CC(=O)Nc1cccc(S(N)(=O)=O)c1	none
COc1cccc(CC2CC(=O)N(c3ccc4c(C)cc(=O)oc4c3)C2=O)c1 (stereo not drawn)	none
CC(=O)/C=C/c1ccc2ccccc2n1	Lmaj promast 100.4
COc1ccc(NC(=S)Nc2ccc(C)c(S(=O)(=O)N3CCCCC3)c2)cc1	Lmaj promast 76
O=C(COC(=O)c1cc[n+]([O-])cc1)Nc1cccc(Cl)c1Cl	none
CC(=O)OCCCNc1cc(Sc2ccc(Cl)cc2)c2nonc2c1[N+](=O)[O-]	RAM inhibit 12 | RAM 5-FOA inactive
O=C1CCC(/C=C/c2ccccc2)=NN1Cc1ccccc1Cl	WT yeast gro inh 60, RAM inhibit 23 (no result: ABCB1 block, ABCG2 block) | RAM 5-FOA inactive
COc1ccc(-c2nc3ccccc3c(=O)n2CCOc2c(C)cccc2C)cc1	RAM inhibit 17 | RAM 5-FOA inactive
CC(=O)NC(C(=O)c1ccccc1)C(=O)c1ccccc1	none
COc1cccc(C2=NOC(C(=O)Nc3cccnc3Cl)C2)c1 (stereo not drawn)	none
O=C(Nc1nc2ccccc2s1)c1cnccn1	none
Cc1ccc(-c2cccc(C(=O)NCCc3ccccc3)n2)c2ccccc12	RAM inhibit 13.8 | RAM 5-FOA inactive
Cc1cc(NC(=O)COC(=O)CCNS(=O)(=O)c2c(Cl)cccc2Cl)no1	none
COc1ccc(COc2ccsc2C(=O)Nc2ccc(Cl)c(Cl)c2)cc1	RAM inhibit 14 | RAM 5-FOA inactive
C=CCn1c(-c2cccn(Cc3ccc(Cl)cc3)c2=O)n[nH]c1=S	RAM inhibit 12.9 | RAM 5-FOA inactive
Cc1ccc([N+](=O)[O-])cc1NC(=O)CN(C(=O)c1ccc(Cl)cc1)C1CCCCC1	none
COc1ccc(NC(=S)NCCc2c[nH]c3ccccc23)c(OC)c1	none
Cc1ccc(-c2ccc(C(=O)NCc3ccccc3)o2)c2ccccc12	RAM inhibit 12.5 | RAM 5-FOA inactive
COc1ccc(CNC(=O)c2c(C)oc3c2C(=O)c2ccccc2C3=O)cc1	none
CON/C=C(\C=Nc1ccc(Cl)cc1Cl)c1ncc(C(F)(F)F)cc1Cl	RAM inhibit 13 | RAM 5-FOA inactive
CCN(CC)S(=O)(=O)c1cc(C(=O)OCC(=O)Nc2cccc(Br)c2)ccc1F	RAM inhibit 15 | RAM 5-FOA inactive
O=C(Cc1ccccc1)N1CCN(C(=O)c2ccc([N+](=O)[O-])cc2)CC1	none
COc1ccc(/C=N/NC(=O)c2nc(-c3ccccc3)n(-c3ccccc3)n2)c(O)c1	Lmaj promast 99
CC(=O)N1CCN(C(=S)c2ccc(N(C)C)cc2)CC1	none
Cc1cc(C)c(C)c(S(=O)(=O)N2CCC(C(=O)OCC(=O)N3c4ccccc4NC(=O)C3(C)C)CC2)c1C	RAM inhibit 12 | RAM 5-FOA inactive
CCCCCC(=O)NN=C1CCN(Cc2ccccc2)CC1	none
COc1ccc(C(=O)Nc2cc(C)on2)cc1S(=O)(=O)N1CC(c2ccccc2)CC1=O (stereo not drawn)	none
